KCC2 mod = KCC2 cotransporter modulators, thallium flux, primary screen, cell-based, HEK293 KCC2, FluoZin-2 fluorescence, MLSMR; Solute carrier family 12 member 5 (Homo sapiens), Q9H2X9; AID 1456, 2008; KCC2 cells, thallium flux FluoZin-2 fluorescence; B-score of Tl+ flux slope (higher = more flux/activation; lower = inhibition) at 10 µM; 2.2% of 190,000 active;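 active = thallium flux slope and its plate-corrected score both differing from the plate sample mean at a set confidence after two filtering rounds, in either direction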;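 note: slope of fluorescence scaled to starting intensity during 10 to 20 s after thallium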
Autophagy HCS = autophagy modulators in MEF cells, primary screen, imaging, high-content, MEF GFP-LC3 | 0.98% of 190,000 active | calls only at 10 µM (by protocol) | MEF GFP-LC3 puncta imaging; test concentration mostly 10 µM;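 active = percentage of spot-positive cells more than 3 SD above its plate mean, without a fluorescence outlier flag or 80% toxicity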;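 note: spot-positive cell cutoff set from DMSO-treated cells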
Rad51 HR inh = human RAD51 strand exchange inhibitors, primary screen, biochemical, fluorescence; DNA repair protein RAD51 homolog 1 (Homo sapiens), Q06609; hRad51 DNA strand exchange, fluorescence dequenching; inhibition, % at 10 µM; 0.085% of 200,000 active; AID 1385, 2008;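 active = inhibition above 40% at the single screening dose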;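 note: 0% = DMSO control wells and 100% = blanks with heterologous ssDNA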
Target sequence (Q06609 whole entry, looked up): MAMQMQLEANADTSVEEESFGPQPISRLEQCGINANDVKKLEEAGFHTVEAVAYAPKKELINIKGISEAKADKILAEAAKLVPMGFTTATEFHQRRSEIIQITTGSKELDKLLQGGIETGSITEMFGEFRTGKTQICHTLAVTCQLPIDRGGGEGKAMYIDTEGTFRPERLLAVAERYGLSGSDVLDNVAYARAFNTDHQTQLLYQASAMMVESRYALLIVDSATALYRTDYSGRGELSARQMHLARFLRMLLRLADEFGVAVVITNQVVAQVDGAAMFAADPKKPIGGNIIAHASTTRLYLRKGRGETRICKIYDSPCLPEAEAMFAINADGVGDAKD
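Read-out basis: percent inhibition relative to plate controls and blanks / Assay system: human Rad51 nucleoprotein filaments preassembled on unlabelled ssDNA / Timing: filaments 15 min 37 °C, then compound 30 min / Control set: per-plate controls and blanks / Technique: fluorescence dequenching at 485/520 nm / Compound: 10 µM final, single point / Also added: Fluorescein- and BHQ1-tagged 47-mer duplex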
WT yeast gro inh = growth inhibition of WT strain, primary screen, mitochondrial fusion inhibitor project, WT and mutant strains, chemical genetic. 2.1% of 190,000 active. AID 1362, 2008. inhibition, % at 10 µM. mitochondrial fusion phenotypic screen; in the data active = inhibition above about 58%; tested in S. cerevisiae
SKKanGAS inh = S. pyogenes SKKanGAS growth inhibitors in kanamycin, primary screen, streptokinase expression inhibitor project, SKKanGAS strain, BacTiter-Glo luminescence; 1.3% of 300,000 active; inhibition, % at 7.5 µM; AID 1662, 2009; 6 h;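 active = mean replicate score, as percent of positive control median, at least 50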;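 note: strain carries kanamycin resistance gene driven by streptokinase promoter and grows in 40 µg/ml kanamycin; loss of luminescence reflects streptokinase promoter inhibition or plain growth inhibition; 0% = median of DMSO wells and 100% = positive control at its reference dose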
Insulin prom up = insulin promoter activators in MIN6 cells, imaging, high-content screening, mouse beta cells | AID 1625, 2009 | z-score at 5 µM | 0.3% of 190,000 active | MIN6 insulin promoter-GFP reporter; active compounds read high;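 active = z-score above 3 at 5 µM with at least 500 cells counted in the well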
* hit, by the source's call; i = inactive; nt = no result shown; + = active, no number. Sampled rows, rich in hits. Any-hit rate of the full collection: about 4.2%.

SMILES	KCC2 mod	Autophagy HCS	Rad51 HR inh	WT yeast gro inh	SKKanGAS inh	Insulin prom up
COc1ccc(C(=O)N2CCCC(Nc3ccc(F)cc3)C2)cc1F (stereo not drawn)	nt	nt	nt	nt	-5.1	nt
O=C1C2C3CCC(CC3)C2C(=O)N1c1ccccc1 (stereo not drawn)	nt	nt	nt	nt	-1.9	nt
Cc1cccc(NC(=O)c2ccc([N+](=O)[O-])o2)c1C	0.378	i	-1.8	0.9	5.7	-0.78
CC(C)C[C@H](NC(=O)c1nc[nH]c1C(=O)NCC(=O)OC(C)(C)C)C(=O)OC(C)(C)C	0.0191	nt	0.6	nt	8.9	-0.98
C[C@H]1CC[C@H]2C(=O)N3[C@H](c4ccccc4Br)[C@@H](C)CC[C@H]3C(=O)N2[C@@H]1c1ccccc1Br	4.37*	+	nt	69.7*	11.0	-4
N#CC1CCCc2c1[nH]c1ccc([N+](=O)[O-])cc21 (stereo not drawn)	0.177	nt	nt	nt	6.3	-0.02
Cc1ccc(S(=O)(=O)c2cc3ccccc3oc2=Nc2ccc3c(c2)OCO3)cc1	nt	+	-6.6	-4.7	11.9	-2.3
COc1ccc(C(=O)N2CCCC(Nc3ccc(C)c(C)c3)C2)cc1F (stereo not drawn)	nt	nt	nt	nt	51.5*	nt
Cc1ccc(-c2csc3ncnc(Sc4nnc(CN5CCCCCC5=O)o4)c23)cc1	-0.0495	+	-1.0	1.5	13.7	0.74
c1ccc(N/N=C2\CCCc3ccccc32)nc1	0.545	i	1.0	64.9*	3.2	0.1
COC(=O)c1nn2c(C(F)(F)F)cc(-c3ccc(Br)o3)nc2c1Br	nt	+	-10.8	nt	4.1	0.23
CCn1ccnc1CN(C)Cc1cn(-c2ccc(C)cc2)nc1-c1ccc(F)cc1	nt	i	12.7	67.3	21.1	nt
Cc1ccc(N=Cc2c(O)n(-c3ccc4c(c3)OCO4)c(=O)c3ccccc23)cc1	nt	+	3.6	73.0*	1.9	nt
CCN1CCc2c(sc(NC(=O)c3ccc(S(=O)(=O)N4CCCC4)cc3)c2C(=O)NC)C1	nt	nt	nt	nt	50.5*	nt
COc1cccc(N2CCN(c3ncccn3)CC2)c1	nt	i	-3.7	7.0	1.2	3.1*
Cc1cc(-c2nc(-c3ccc(C(C)(C)C)cc3)no2)no1	-0.522	nt	-7.7	nt	-1.1	nt
O=C(Nc1nnc(-c2ccncc2)o1)c1ccc2ccccc2c1	nt	nt	nt	nt	77.8*	nt
CN1CCN(NC(=O)Nc2cccc(Cl)c2Cl)CC1	0.441	+	-3.8	-2.9	-4.8	-0.89
CCOc1ccccc1NC(=O)COC(=O)COc1c(Cl)cc(Cl)c2ccc(C)nc12	nt	nt	nt	nt	14.8	nt
CC(CNC(=O)COc1ccccc1)OC(=O)Nc1ccc(Cl)c(Cl)c1 (stereo not drawn)	0.0121	i	-3.5	82.1*	-1.6	-0.43
O=C1/C(=C\c2cc([N+](=O)[O-])ccc2O)SC(=S)N1Cc1ccc(Cl)cc1	nt	nt	nt	nt	95.8*	nt
COc1ccc(CNCC(O)(c2ccc(F)cc2)c2ccc(F)cc2)cc1	-0.937	+	-31.5	12.6	2.9	0.56
CC[C@@H]1CC=C[C@H]2[C@H]1C(=O)N(Cc1ccccc1)[C@H]2c1ccc(OC)c(Cl)c1	-0.437	nt	1.4	nt	59.0*	nt
Oc1c(Cl)cc(Cl)cc1/C=C/c1ccc2cccc(O)c2n1	0.0433	i	-38.0	51.4	102.2*	2.02
Cc1ccc(S(=O)(=O)NN/C(=N/S(=O)(=O)c2ccccc2)c2ccccc2)cc1	-0.225	i	11.6	-2.5	13.9	-0.48
SMILES	KCC2 mod	Autophagy HCS	Rad51 HR inh	WT yeast gro inh	SKKanGAS inh	Insulin prom up
CC1Cc2ccccc2N1C(=O)COC(=O)c1ccccc1NCCO (stereo not drawn)	nt	nt	nt	nt	-10.2	nt
COc1ccc(-c2nc(-c3ccccc3)[nH]c(=O)c2C#N)cc1	nt	i	3.3	79.6*	13.3	0.34
CC(NC(N)=O)C(=O)Nc1ccc(Cl)c(S(=O)(=O)Nc2ccc(Br)cc2)c1 (stereo not drawn)	-0.456	i	0.5	-4.7	2.0	0.29
O=C(C1CC(=O)N(c2ccc3c(c2)OCCO3)C1)N1CCCC(C(F)(F)F)C1 (stereo not drawn)	nt	nt	nt	nt	1.0	nt
C=CCNc1nnc(Cc2ccc(C(C)C)cc2)c(=O)[nH]1	nt	nt	nt	nt	1.9	nt
CCOC(=O)c1sc(NC(=O)Nc2ccc(Cl)cc2)cc1C	-0.528	i	0.4	84.6*	81.0*	-1.55
O=C(NCc1nnnn1-c1ccc(F)c(F)c1)C(=O)c1c[nH]c2ccccc12	nt	nt	nt	nt	-8.7	nt
CCN(CC)CCC(C)OC(=O)c1ccc(O)cc1O (stereo not drawn)	-0.294	i	-0.2	-14.6	-2.0	0.04
Cn1cc(CN2CCC(n3nccc3NC(=O)Cc3ccccc3)CC2)cn1	nt	nt	nt	nt	-0.7	nt
COc1ccc(C(=O)/C=C/c2ccc(O)cc2)c(O)c1CC=C(C)C	-0.406	i	-4.8	87.2*	88.6*	0.77
CC1CCN(c2nc(N3CCCCC3)nc(N3CCCCC3)n2)CC1	nt	i	nt	38.5	56.1*	0.27
O=C(Nc1cccc(Cl)c1)Nc1cc(S(=O)(=O)N2CCCCC2)ccc1Cl	0.242	i	-2.9	49.0	53.6*	-0.56
O=C(NC1C=CS(=O)(=O)C1)c1sc2ccccc2c1Cl (stereo not drawn)	1.09	i	1.5	-6.9	-0.4	3.86*
CCOc1ccccc1N(CC(=O)NCCc1ccccc1)C(=O)CCC(=O)Nc1ccccn1	nt	nt	nt	nt	-5.6	nt
CCOC(=O)C1=NN(C(=O)c2ccccc2)C(O)(c2ccc(C)cc2)C1 (stereo not drawn)	52*	i	-6.9	14.3	6.9	-0.19
CCn1c(=O)c(C(=O)NCCc2ccccc2)c(O)c2ccccc21	0.56	i	10.4	2.9	12.8	-0.3
Cc1ccc(-c2csc(NC(=O)c3ccc([N+](=O)[O-])o3)n2)cc1	nt	nt	nt	nt	55.3*	nt
C=C(C)CNC(=S)Nc1nc2c(cc1C(=O)OCC)CCCC2	42.6*	i	9.1	-1.2	-2.7	-0.19
O=C(Nc1nccs1)c1sc2cc(Cl)ccc2c1Cl	nt	i	-1.7	8.4	66.3*	0.08
COc1ccc(-n2c(C)cc(/C=C3\SC(=S)N(Cc4ccco4)C3=O)c2C)cc1	1.23	+	-60.5	14.9	5.6	2.8
O=S(=O)(Nc1ccc(N2CCOCC2)cc1)c1cc(Cl)ccc1Cl	nt	nt	nt	nt	1.8	nt
CCCCNC(=O)CC(NS(=O)(=O)c1ccc(C)cc1)c1ccco1 (stereo not drawn)	nt	i	-11.9	-17.4	5.6	0.68
CCCN(C(=O)Cc1c(C(=O)O)n(C)c2ccccc12)c1cccc(C)c1	nt	nt	nt	nt	0.9	nt
COC(=O)c1[nH]c2c(c1C)C(=O)CC(c1ccc(OC)cc1)C2 (stereo not drawn)	nt	nt	nt	nt	0.5	nt
FC(F)(F)c1ccc(NC(=S)NCc2ccccc2)cc1	0.0229	i	-2.6	60.1*	31.6	nt
CC(Cc1c[nH]c2ccccc12)C(=O)NCc1ccco1 (stereo not drawn)	nt	nt	nt	nt	-0.2	nt

Screening data deposited in PubChem BioAssay by several laboratories.
